Assay [1] has as its target T1, Toll-like receptor 9 (Mus musculus) (UniProt Q9EQU3).
T1 sequence (whole entry): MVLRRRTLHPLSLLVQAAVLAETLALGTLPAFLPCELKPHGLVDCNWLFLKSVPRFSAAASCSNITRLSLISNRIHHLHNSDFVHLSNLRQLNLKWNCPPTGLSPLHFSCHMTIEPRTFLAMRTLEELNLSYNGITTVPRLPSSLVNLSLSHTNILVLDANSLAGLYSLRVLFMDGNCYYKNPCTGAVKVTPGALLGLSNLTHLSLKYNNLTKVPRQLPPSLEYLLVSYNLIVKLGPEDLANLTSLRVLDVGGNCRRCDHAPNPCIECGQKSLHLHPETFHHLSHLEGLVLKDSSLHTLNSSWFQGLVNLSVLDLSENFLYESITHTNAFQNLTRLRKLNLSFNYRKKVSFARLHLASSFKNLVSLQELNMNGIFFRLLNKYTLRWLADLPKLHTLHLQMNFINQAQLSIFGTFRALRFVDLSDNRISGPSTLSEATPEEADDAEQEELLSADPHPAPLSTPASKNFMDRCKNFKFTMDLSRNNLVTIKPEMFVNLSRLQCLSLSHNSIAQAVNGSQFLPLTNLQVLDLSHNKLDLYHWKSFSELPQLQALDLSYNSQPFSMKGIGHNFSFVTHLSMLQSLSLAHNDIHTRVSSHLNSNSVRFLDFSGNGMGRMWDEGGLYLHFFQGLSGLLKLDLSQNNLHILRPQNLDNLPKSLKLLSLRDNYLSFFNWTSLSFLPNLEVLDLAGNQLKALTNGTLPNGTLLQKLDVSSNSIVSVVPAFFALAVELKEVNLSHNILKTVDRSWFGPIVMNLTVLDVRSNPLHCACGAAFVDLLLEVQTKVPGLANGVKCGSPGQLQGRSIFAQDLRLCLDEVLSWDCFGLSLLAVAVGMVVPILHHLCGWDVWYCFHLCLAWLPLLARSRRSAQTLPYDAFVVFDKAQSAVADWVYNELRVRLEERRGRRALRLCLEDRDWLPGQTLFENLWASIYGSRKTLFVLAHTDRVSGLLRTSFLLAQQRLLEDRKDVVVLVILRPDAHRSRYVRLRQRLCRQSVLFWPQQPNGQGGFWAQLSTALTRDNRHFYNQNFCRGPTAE
The experiment in a line: Inhibition of TLR9 in BALB/c mouse BMDM assessed as downregulation of CpG-stimulated IL-6 level at 5 ug/ml preincubated for 18 hrs followed by CpG challenge measured after 24 hrs by ELISA relative to control. In a few lines: (§1)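 BALB/c male bone marrow macrophages were differentiated 7 days with L929 supernatant (≥99% CD11b+/F4/80+). Cells were plated at 2 × 10^5/well in triplicate, rested overnight, and given compounds at 5 μg/mL for 18 h. They were then stimulated with 100 ng/mL S. minnesota LPS, 10 ng/mL Pam3CSK4 (BLP) or 0.01 μM CpG for 24 h. Supernatant IL-12p40 and IL-6 were measured by ELISA (sensitivity 16 pg/mL).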
Background: An ELISA detects its analyte on a solid surface through an enzyme-linked reagent.

Assay [2] deals with T2, TLR2/TLR6 (Mus musculus) (UniProt Q9QUN7+Q9EPW9). The experiment in a line: Inhibition of TLR2/6 in BALB/c mouse BMDM assessed as downregulation of BLP-stimulated IL-6 level at 5 ug/ml preincubated for 18 hrs followed by BLP challenge measured after 24 hrs by ELISA relative to control. It is filed as protein-complex assay. The method, boiled down: as §1
In assay [3] the target is T1, Toll-like receptor 9 (Mus musculus). The experiment in a line: Inhibition of TLR9 in BALB/c mouse BMDM assessed as downregulation of CpG-stimulated IL-12p40 level at 5 ug/ml preincubated for 18 hrs followed by CpG challenge measured after 24 hrs by ELISA relative to control. In a few lines: as §1
Assay [4] has as its target T3, Toll-like receptor 4 (Mus musculus) (UniProt Q9QUK6).
T3 sequence (whole entry): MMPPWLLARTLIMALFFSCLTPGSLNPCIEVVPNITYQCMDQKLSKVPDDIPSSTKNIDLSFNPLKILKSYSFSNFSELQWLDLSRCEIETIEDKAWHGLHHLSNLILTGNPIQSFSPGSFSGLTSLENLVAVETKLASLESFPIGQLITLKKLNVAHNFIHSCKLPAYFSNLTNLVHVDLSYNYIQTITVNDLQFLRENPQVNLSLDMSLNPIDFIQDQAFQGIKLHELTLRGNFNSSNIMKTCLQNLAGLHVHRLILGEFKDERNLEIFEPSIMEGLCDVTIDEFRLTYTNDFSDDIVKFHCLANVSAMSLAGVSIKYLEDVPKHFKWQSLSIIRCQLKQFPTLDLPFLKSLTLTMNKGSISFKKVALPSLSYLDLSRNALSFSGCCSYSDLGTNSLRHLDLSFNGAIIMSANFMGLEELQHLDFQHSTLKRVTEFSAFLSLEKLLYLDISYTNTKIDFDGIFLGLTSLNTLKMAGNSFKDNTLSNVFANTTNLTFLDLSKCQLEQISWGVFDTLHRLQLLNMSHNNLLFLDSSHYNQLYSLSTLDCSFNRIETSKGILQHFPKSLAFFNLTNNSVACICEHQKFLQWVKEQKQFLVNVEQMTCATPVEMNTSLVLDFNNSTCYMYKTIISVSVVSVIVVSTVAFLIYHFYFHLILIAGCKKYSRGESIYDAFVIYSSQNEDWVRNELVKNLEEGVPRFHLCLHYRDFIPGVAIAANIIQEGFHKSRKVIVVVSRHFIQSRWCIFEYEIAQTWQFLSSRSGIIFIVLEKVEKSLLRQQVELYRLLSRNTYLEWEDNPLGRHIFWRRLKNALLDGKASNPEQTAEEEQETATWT
The experiment in a line: Inhibition of TLR4 in BALB/c mouse BMDM assessed as downregulation of LPS-stimulated IL-6 level at 5 ug/ml preincubated for 18 hrs followed by LPS challenge measured after 24 hrs by ELISA relative to control. In a few lines: as §1

Assay [5] addresses T3, Toll-like receptor 4 (Mus musculus). The experiment in a line: Inhibition of TLR4 in BALB/c mouse BMDM assessed as downregulation of LPS-stimulated IL-12p40 level at 5 ug/ml preincubated for 18 hrs followed by LPS challenge measured after 24 hrs by ELISA relative to control. In a few lines: as §1
Assay [6] deals with T2, TLR2/TLR6 (Mus musculus). The experiment in a line: Inhibition of TLR2/6 in BALB/c mouse BMDM assessed as downregulation of BLP-stimulated IL-12p40 level at 5 ug/ml preincubated for 18 hrs followed by BLP challenge measured after 24 hrs by ELISA relative to control. The class given is protein-complex assay. The method, boiled down: as §1

The structures appear in SMILES notation. Active and inactive are the calls of the source. How the calls were made is not given here.

`Cc1ccc(CNS(=O)(=O)CCN2CCCC2)cc1`: the inhibition entry (in assay [1]; at TLR2/TLR6 (Mus musculus) [2]; in assay [3]; in assay [4]; in assay [5]; on TLR2/TLR6 (Mus musculus) [6]) was “inactive” each time.

For `CN(C)CCNS(=O)(=O)Cc1ccc(Br)cc1`, the inhibition result (in assay [1]; on TLR2/TLR6 (Mus musculus) [2]; in assay [3]; in assay [4]; in assay [5]; on TLR2/TLR6 (Mus musculus) [6]) was “inactive” throughout.

For the compound `Cc1ccc(CS(=O)(=O)NCCN(C)C)cc1`, the inhibition result (in assay [1]; on TLR2/TLR6 (Mus musculus) [2]; in assay [3]; in assay [4]; in assay [5]; at TLR2/TLR6 (Mus musculus) [6]) was “inactive” throughout.

Regarding `C[N+](C)(C)CCS(=O)(=O)Cc1ccc(Br)cc1`, the inhibition result (in assay [1]; on TLR2/TLR6 (Mus musculus) [2]; in assay [3]; in assay [4]; in assay [5]; at TLR2/TLR6 (Mus musculus) [6]) was “inactive” each time.

For `Cc1ccc(CS(=O)(=O)CC[N+]2(C)CCCC2)cc1`, the inhibition result (in assay [1]; on TLR2/TLR6 (Mus musculus) [2]; in assay [3]; in assay [4]) was “inactive” throughout. The inhibition entry (in assay [5]; at TLR2/TLR6 (Mus musculus) [6]) was “Active” throughout.

In the case of `C[N+]1(CCS(=O)(=O)Cc2ccc(Br)cc2)CCCC1`, the inhibition result (in assay [1]; on TLR2/TLR6 (Mus musculus) [2]; in assay [3]) was “inactive” each time. Besides, the inhibition result (in assay [4]; in assay [5]; at TLR2/TLR6 (Mus musculus) [6]) was “Active” throughout.

For the compound `CN(C)CCN(C)CCS(=O)(=O)Cc1cccc(F)c1`, the inhibition entry (in assay [1]; on TLR2/TLR6 (Mus musculus) [2]; in assay [3]; in assay [4]; in assay [5]; at TLR2/TLR6 (Mus musculus) [6]) was “inactive” in each case.

As for `CN(C)CCCNS(=O)(=O)Cc1ccc(F)cc1`, the inhibition entry (in assay [1]; at TLR2/TLR6 (Mus musculus) [2]; in assay [3]; in assay [4]; in assay [5]; at TLR2/TLR6 (Mus musculus) [6]) was “inactive” throughout.

On to `O=S(=O)(CCN1CCOCC1)Cc1ccc(F)cc1`, for which the inhibition result (in assay [1]; at TLR2/TLR6 (Mus musculus) [2]; in assay [3]; in assay [5]; at TLR2/TLR6 (Mus musculus) [6]) was “inactive” throughout. In assay [4], the inhibition entry is “Active”.

`O=S(=O)(Cc1ccc2ccccc2c1)NCCN1CCCC1`: the inhibition result (in assay [1]; in assay [3]; in assay [4]; in assay [5]; at TLR2/TLR6 (Mus musculus) [6]) was “inactive” in each case. The inhibition result on TLR2/TLR6 (Mus musculus) [2] was “Active”.

Turning to `O=S(=O)(CCN1CCOCC1)Nc1ccc(F)cc1`, the inhibition entry (in assay [1]; on TLR2/TLR6 (Mus musculus) [2]; in assay [3]; in assay [4]; on TLR2/TLR6 (Mus musculus) [6]) was “inactive” in each case. For the same compound, the inhibition entry in assay [5] is “Active”.

As for `CN(C)CCS(=O)(=O)NCc1ccccc1`, the inhibition entry (in assay [1]; at TLR2/TLR6 (Mus musculus) [2]; in assay [3]; in assay [4]; in assay [5]; on TLR2/TLR6 (Mus musculus) [6]) was “inactive” in each case.

Turning to `CN(C)CCNS(=O)(=O)Cc1ccc(/C=C/c2ccccc2)cc1`, the inhibition entry (in assay [1]; on TLR2/TLR6 (Mus musculus) [2]; in assay [3]; in assay [4]; in assay [5]) was “inactive” throughout. The inhibition entry on TLR2/TLR6 (Mus musculus) [6] was “Active”.

With `Cc1ccc(CS(=O)(=O)NCCN2CCOCC2)cc1`, the inhibition result (in assay [1]; on TLR2/TLR6 (Mus musculus) [2]; in assay [3]; in assay [4]; in assay [5]; on TLR2/TLR6 (Mus musculus) [6]) was “inactive” each time.

In the case of `CN(C)CCCNC(=O)Cc1ccccc1`, the inhibition result (in assay [1]; at TLR2/TLR6 (Mus musculus) [2]; in assay [3]; in assay [4]; in assay [5]; at TLR2/TLR6 (Mus musculus) [6]) was “inactive” in each case.

As for `Cc1ccc(CS(=O)(=O)CCCN(C)C)cc1`, the inhibition result (in assay [1]; on TLR2/TLR6 (Mus musculus) [2]; in assay [3]; in assay [4]; in assay [5]; on TLR2/TLR6 (Mus musculus) [6]) was “inactive” in each case.

Take `CN(C)CCNCCS(=O)(=O)c1ccccc1`: the inhibition result (in assay [1]; at TLR2/TLR6 (Mus musculus) [2]; in assay [3]; in assay [4]; in assay [5]; on TLR2/TLR6 (Mus musculus) [6]) was “inactive” in each case.

For `CC[C@H](C)NCCS(=O)(=O)c1ccccc1`, the inhibition entry (in assay [1]; on TLR2/TLR6 (Mus musculus) [2]; in assay [3]; in assay [4]; in assay [5]; on TLR2/TLR6 (Mus musculus) [6]) was “inactive” in each case.

The values are drawn from ChEMBL document CHEMBL3108700, “Designing anti-inflammatory drugs from parasitic worms: a synthetic small molecule analogue of the Acanthocheilonema viteae product ES-62 prevents development of collagen-induced arthritis” (J Med Chem, 2013).
